Where no end group is shown, it is not given here.
T1: Histone H4K20me2 peptide 14-25 (Homo sapiens, UniProt P62805)
T1 chain: GGAKRHRK(Me2)VLRD

T2: Histone H4K20me3 peptide 14-25 (Homo sapiens, UniProt P62805)
T2 chain: GGAKRHRK(Me3)VLRD


Tests used:
[1] = system: ORC components (ORC2, ORC3 and ORC5); assay: Affinity purification of FLAG-ORC1 complexes from U2OS cells; format: cell-based, human; details: vs wild-type ORC1, Western blot
[2] = system: ORC components (ORC2, ORC3 and ORC5); assay: Affinity purification of FLAG-ORC1 complexes from HT1080 cells; format: cell-based, human; details: vs wild-type ORC1, Western blot
chromatin = assay: Small-scale biochemical fractionation: ORC chromatin association; format: cell-based, human; details: cells stably expressing ORC1 protein, in comparison to hORC1; Western blot
WI38 cells = assay: Cell-cycle profile of WI38 cells by flow cytometry; format: cell-based, human; details: WI38 primary fibroblast, relative to wild-type hORC1
Procedure, shortened: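 WI38 cells transiently expressing GFP plus wild-type ORC1 or an H4K20me2-binding-pocket point mutant (Y64A or W88A). Cell-cycle profile determined by flow cytometry, gating on GFP-positive cells so that only transfected cells are scored. Percentage of cells in each cell-cycle phase and the S/G1 ratio are calculated per transfection. Two experiments, s.d. reported.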

[3] = target: T1, Histone H4K20me2 peptide 14-25; assay: ITC
[4] = target: T2, Histone H4K20me3 peptide 14-25; assay: ITC

| Molecule | Kd [3] [µM] | Kd [4] [µM] | efficiency of affinity purification of ORC2, ORC3 and ORC5 [1] | efficiency of affinity purification of ORC2, ORC3 and ORC5 [2] | ORC1 enrichment at chromatin (chromatin) | S phase population (WI38 cells) | S/G1 ratio (in words) (WI38 cells) |
| --- | --- | --- | --- | --- | --- | --- | --- |
| hORC1Y64A: H4K20me2-binding pocket mutant Y64A of human ORC1 (protein, UniProt Q13415 1-861, looked up, variant Y64A) Origin recognition complex …: MAHYPTRLKTRKTYSWVGRPLLDRKLHYQTYREMCVKTEGCSTEIHIQIGQFVLIEGDDDENPAVAKLLELFEDDSDPPPKKRARVQWFVRFCEVPACKRHLLGRKPGAQEIFWYDYPACDSNINAETIIGLVRVIPLAPKDVVPTNLKNEKTLFVKLSWNEKKFRPLSSELFAELNKPQESAAKCQKPVRAKSKSAESPSWTPAEHVAKRIESRHSASKSRQTPTHPLTPRARKRLELGNLGNPQMSQQTSCASLDSPGRIKRKVAFSEITSPSKRSQPDKLQTLSPALKAPEKTRETGLSYTEDDKKASPEHRIILRTRIAASKTIDIREERTLTPISGGQRSSVVPSVILKPENIKKRDAKEAKAQNEATSTPHRIRRKSSVLTMNRIRQQLRFLGNSKSDQEEKEILPAAEISDSSSDEEEASTPPLPRRAPRTVSRNLRSSLKSSLHTLTKVPKKSLKPRTPRCAAPQIRSRSLAAQEPASVLEEARLRLHVSAVPESLPCREQEFQDIYNFVESKLLDHTGGCMYISGVPGTGKTATVHEVIRCLQQAAQANDVPPFQYIEVNGMKLTEPHQVYVQILQKLTGQKATANHAAELLAKQFCTRGSPQETTVLLVDELDLLWTHKQDIMYNLFDWPTHKEARLVVLAIANTMDLPERIMMNRVSSRLGLTRMCFQPYTYSQLQQILRSRLKHLKAFEDDAIQLVARKVAALSGDARRCLDICRRATEICEFSQQKPDSPGLVTIAHSMEAVDEMFSSSYITAIKNSSVLEQSFLRAILAEFRRSGLEEATFQQIYSQHVALCRMEGLPYPTMSETMAVCSHLGSCRLLLVEPSRNDLLLRVRLNVSQDDVLYALKDE |  |  | equal to that observed with the wild-type protein | equal to that observed with the wild-type protein | considerably reduced | decreased S phase population | lower S/G1 ratio |
| hORC1W88A: H4K20me2-binding pocket mutant W88A of human ORC1 (protein, UniProt Q13415 1-861, looked up, variant W88A) Origin recognition complex …: MAHYPTRLKTRKTYSWVGRPLLDRKLHYQTYREMCVKTEGCSTEIHIQIGQFVLIEGDDDENPYVAKLLELFEDDSDPPPKKRARVQAFVRFCEVPACKRHLLGRKPGAQEIFWYDYPACDSNINAETIIGLVRVIPLAPKDVVPTNLKNEKTLFVKLSWNEKKFRPLSSELFAELNKPQESAAKCQKPVRAKSKSAESPSWTPAEHVAKRIESRHSASKSRQTPTHPLTPRARKRLELGNLGNPQMSQQTSCASLDSPGRIKRKVAFSEITSPSKRSQPDKLQTLSPALKAPEKTRETGLSYTEDDKKASPEHRIILRTRIAASKTIDIREERTLTPISGGQRSSVVPSVILKPENIKKRDAKEAKAQNEATSTPHRIRRKSSVLTMNRIRQQLRFLGNSKSDQEEKEILPAAEISDSSSDEEEASTPPLPRRAPRTVSRNLRSSLKSSLHTLTKVPKKSLKPRTPRCAAPQIRSRSLAAQEPASVLEEARLRLHVSAVPESLPCREQEFQDIYNFVESKLLDHTGGCMYISGVPGTGKTATVHEVIRCLQQAAQANDVPPFQYIEVNGMKLTEPHQVYVQILQKLTGQKATANHAAELLAKQFCTRGSPQETTVLLVDELDLLWTHKQDIMYNLFDWPTHKEARLVVLAIANTMDLPERIMMNRVSSRLGLTRMCFQPYTYSQLQQILRSRLKHLKAFEDDAIQLVARKVAALSGDARRCLDICRRATEICEFSQQKPDSPGLVTIAHSMEAVDEMFSSSYITAIKNSSVLEQSFLRAILAEFRRSGLEEATFQQIYSQHVALCRMEGLPYPTMSETMAVCSHLGSCRLLLVEPSRNDLLLRVRLNVSQDDVLYALKDE |  |  | equal to that observed with the wild-type protein | equal to that observed with the wild-type protein | considerably reduced | decreased S phase population | lower S/G1 ratio |

More lines, main results first:

| Kd [3] [µM] | Kd [4] [µM] | Molecule | efficiency of affinity purification of ORC2, ORC3 and ORC5 [1] | efficiency of affinity purification of ORC2, ORC3 and ORC5 [2] | ORC1 enrichment at chromatin (chromatin) | S phase population (WI38 cells) | S/G1 ratio (in words) (WI38 cells) |
| --- | --- | --- | --- | --- | --- | --- | --- |
| 9.6 |  | ORC1 BAH domain (mORC1BAH) 9-170 (protein) KTRQTFSWVGRPLPNRKQFQQMYREICMKINDGSEIHIKVGQFVLIQGEDNKKPYVAKLIELFQNGAEVPPKKCARVQWFVRFLEIPVSKRHLLGRSPPAQEIFWYDCSDWDNKINVETIIGPVQVVALAPEEVIPVDQKSEETLFVKLSWNKKDFAPLPPE |  |  |  |  |  |
|  | 40 | ORC1 BAH domain (hORC1BAH) 1-185 (protein) MAHYPTRLKTRKTYSWVGRPLLDRKLHYQTYREMCVKTEGCSTEIHIQIGQFVLIEGDDDENPYVAKLLELFEDDSDPPPKKRARVQWFVRFCEVPACKRHLLGRKPGAQEIFWYDYPACDSNINAETIIGLVRVIPLAPKDVVPTNLKNEKTLFVKLSWNEKKFRPLSSELFAELNKPQESAAK |  |  |  |  |  |
